A word on the pKd: it is the negative decadic logarithm of the Kd, by convention in mol/L.

Structures are written as SMILES. pKd: −log10 of the molar value. Activity calls are given as the source filed them. The calls are words filed in the database; no cut-off is given here.

From ChEMBL document CHEMBL5705891, “Small-molecule kinase inhibitors provide insight into Mps1 cell cycle function” (Nat Chem Biol, 2010) come the findings set out here.

Assay [1] concerns UTRM10. The assay is described as follows: Upregulation of phosphorylated histone H3 level in UTRM10 cells (unknown origin) upto 10 uM by immunoblot analysis. Format: functional, cell-based. On the technique in general: Immunoblotting shows a protein as a band on a membrane.
Assay [2] concerns U2OS. The assay is described as follows: Reversal of nocodazole-induced mitotic arrest in human U2OS cells assessed as decrease in cyclin B level at 0.3 to 10 uM incubated for 4 hrs by immunoblot analysis. Format: functional, cell-based. The settings on record: dose 0.3-10 µM.
The target of assay [3] is Receptor-type tyrosine-protein kinase FLT3 (Homo sapiens) (UniProt P36888). The assay is described as follows: Inhibition of FLT3 (unknown origin) assessed as residual enzyme activity at 10 uM by Ambit kinase binding assay relative to control.
For assay [4], the target named is Serine/threonine-protein kinase PLK4 (Homo sapiens, UniProt O00444). The experiment in a line: Binding affinity to PLK4 (unknown origin) assessed as dissociation constant by Ambit kinase binding assay.
Assay [5] deals with Serine/threonine-protein kinase 33 (Homo sapiens, UniProt Q9BYT3). The assay is described as follows: Binding affinity to STK33 (unknown origin) assessed as dissociation constant by Ambit kinase binding assay.
Assay [6] concerns the target Serine/threonine-protein kinase PLK3 (Homo sapiens, UniProt Q9H4B4). The assay is described as follows: Binding affinity to PLK3 (unknown origin) assessed as dissociation constant by Ambit kinase binding assay.
Assay [7] addresses Cyclin-G-associated kinase (Homo sapiens, UniProt O14976). The experiment in a line: Binding affinity to GAK (unknown origin) assessed as dissociation constant by Ambit kinase binding assay.
The target in assay [8] is Protein-tyrosine kinase 2-beta (Homo sapiens, UniProt Q14289). The experiment in a line: Inhibition of PTK2B (unknown origin) assessed as residual enzyme activity at 10 uM by Ambit kinase binding assay relative to control.
Assay [9] concerns the target T1, Cyclin-G-associated kinase (Homo sapiens) (UniProt O14976).
T1 sequence (whole entry): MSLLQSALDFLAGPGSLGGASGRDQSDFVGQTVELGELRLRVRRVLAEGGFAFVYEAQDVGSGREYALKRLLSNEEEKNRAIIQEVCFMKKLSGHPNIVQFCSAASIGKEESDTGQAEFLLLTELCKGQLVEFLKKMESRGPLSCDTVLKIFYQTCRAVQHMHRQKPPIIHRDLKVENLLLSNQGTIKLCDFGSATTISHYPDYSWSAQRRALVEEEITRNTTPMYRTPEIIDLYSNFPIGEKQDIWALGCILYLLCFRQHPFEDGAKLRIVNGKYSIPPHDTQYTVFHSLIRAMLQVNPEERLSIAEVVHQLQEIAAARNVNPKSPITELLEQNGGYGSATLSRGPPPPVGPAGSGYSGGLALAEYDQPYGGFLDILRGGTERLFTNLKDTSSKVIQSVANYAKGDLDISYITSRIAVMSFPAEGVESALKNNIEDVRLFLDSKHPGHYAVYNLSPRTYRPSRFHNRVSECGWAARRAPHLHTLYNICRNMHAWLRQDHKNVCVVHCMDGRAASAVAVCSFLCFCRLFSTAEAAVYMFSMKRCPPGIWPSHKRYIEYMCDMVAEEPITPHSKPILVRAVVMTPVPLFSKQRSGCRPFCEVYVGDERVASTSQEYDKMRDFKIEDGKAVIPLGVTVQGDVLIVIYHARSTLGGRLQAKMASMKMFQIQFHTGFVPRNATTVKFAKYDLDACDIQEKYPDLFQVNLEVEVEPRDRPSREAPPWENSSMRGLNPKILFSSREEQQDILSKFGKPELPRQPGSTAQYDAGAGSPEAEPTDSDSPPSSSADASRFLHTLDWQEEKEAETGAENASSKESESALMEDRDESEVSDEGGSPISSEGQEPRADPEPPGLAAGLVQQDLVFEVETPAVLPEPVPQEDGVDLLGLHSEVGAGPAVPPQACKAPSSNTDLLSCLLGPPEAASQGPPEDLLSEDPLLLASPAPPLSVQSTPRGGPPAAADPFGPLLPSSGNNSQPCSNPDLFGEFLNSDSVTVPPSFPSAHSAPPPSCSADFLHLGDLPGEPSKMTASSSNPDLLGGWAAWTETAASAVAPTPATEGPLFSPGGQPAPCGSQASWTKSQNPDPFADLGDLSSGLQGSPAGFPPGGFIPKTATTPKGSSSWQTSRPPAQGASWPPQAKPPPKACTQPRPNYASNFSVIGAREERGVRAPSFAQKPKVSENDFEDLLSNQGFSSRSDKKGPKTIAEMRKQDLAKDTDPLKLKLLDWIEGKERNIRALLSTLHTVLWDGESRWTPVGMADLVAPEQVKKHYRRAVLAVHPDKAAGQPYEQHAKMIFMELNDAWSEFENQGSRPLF
The experiment in a line: Inhibition of GAK (unknown origin) assessed as residual enzyme activity at 10 uM by Ambit kinase binding assay relative to control.

Assay [10] deals with Serine/threonine-protein kinase PLK1 (Homo sapiens, UniProt P53350). The assay is described as follows: Binding affinity to PLK1 (unknown origin) assessed as dissociation constant by Ambit kinase binding assay.
Assay [11] deals with U2OS. The experiment in a line: Reversal of nocodazole-induced mitotic arrest in human U2OS cells assessed as decrease in cyclin B level at 10 uM incubated for 4 hrs in presence of MG132 by immunoblot analysis. Type of assay: functional, cell-based.
The test system of assay [12] is U2OS. The assay is described as follows: Reversal of s-trityl cysteine-induced mitotic arrest in human U2OS cells assessed as Ser10 phosphorylated Histone H3-positive 4c population at 5 uM incubated for 16 hrs by flow cytometry (reference value: 50 %). Format: functional. In general terms: A flow cytometer gives signals particle by particle.
The subject of assay [13] is U2OS. The experiment in a line: Reversal of s-trityl cysteine-induced mitotic arrest in human U2OS cells assessed as Ser10 phosphorylated Histone H3-positive 4c population at 10 uM incubated for 16 hrs by flow cytometry (reference value: 50 %). Type of assay: functional.
The test system of assay [14] is UTRM10. The experiment in a line: Reversal of Paclitaxel-induced mitotic arrest in UTRM10 cells (unknown origin) by immunoblot analysis. Format: functional, cell-based.
In assay [15] the test system is U2OS. The experiment in a line: Induction of extra centrosomes in cell populations of thymidine-treated human U2OS cells expressing H2B-GFP and Plk4 overexpression assessed as fold delay in anaphase onset measured for 30 mins by time lapse imaging analysis relative to control. Format: functional. The settings on record: 0.5 h. The method in brief: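 Doxycycline-inducible Plk4 U2OS cells expressing H2B-GFP were blocked with thymidine for 18 hrs and released into doxycycline (2 μg·ml⁻¹) for 10 hrs. A second 18-hr thymidine block followed, then release for 6 hrs before 5 μM inhibitor, with or without Plk4 induction. Cells were imaged by time-lapse at 37°C, 5% CO₂, timed from NEBD, and bipolar versus multipolar anaphases were scored. Values are mean ± SD of 3 independent experiments.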

For assay [16], the target named is T2, Serine/threonine-protein kinase PLK4 (Homo sapiens) (UniProt O00444).
T2 sequence (whole entry): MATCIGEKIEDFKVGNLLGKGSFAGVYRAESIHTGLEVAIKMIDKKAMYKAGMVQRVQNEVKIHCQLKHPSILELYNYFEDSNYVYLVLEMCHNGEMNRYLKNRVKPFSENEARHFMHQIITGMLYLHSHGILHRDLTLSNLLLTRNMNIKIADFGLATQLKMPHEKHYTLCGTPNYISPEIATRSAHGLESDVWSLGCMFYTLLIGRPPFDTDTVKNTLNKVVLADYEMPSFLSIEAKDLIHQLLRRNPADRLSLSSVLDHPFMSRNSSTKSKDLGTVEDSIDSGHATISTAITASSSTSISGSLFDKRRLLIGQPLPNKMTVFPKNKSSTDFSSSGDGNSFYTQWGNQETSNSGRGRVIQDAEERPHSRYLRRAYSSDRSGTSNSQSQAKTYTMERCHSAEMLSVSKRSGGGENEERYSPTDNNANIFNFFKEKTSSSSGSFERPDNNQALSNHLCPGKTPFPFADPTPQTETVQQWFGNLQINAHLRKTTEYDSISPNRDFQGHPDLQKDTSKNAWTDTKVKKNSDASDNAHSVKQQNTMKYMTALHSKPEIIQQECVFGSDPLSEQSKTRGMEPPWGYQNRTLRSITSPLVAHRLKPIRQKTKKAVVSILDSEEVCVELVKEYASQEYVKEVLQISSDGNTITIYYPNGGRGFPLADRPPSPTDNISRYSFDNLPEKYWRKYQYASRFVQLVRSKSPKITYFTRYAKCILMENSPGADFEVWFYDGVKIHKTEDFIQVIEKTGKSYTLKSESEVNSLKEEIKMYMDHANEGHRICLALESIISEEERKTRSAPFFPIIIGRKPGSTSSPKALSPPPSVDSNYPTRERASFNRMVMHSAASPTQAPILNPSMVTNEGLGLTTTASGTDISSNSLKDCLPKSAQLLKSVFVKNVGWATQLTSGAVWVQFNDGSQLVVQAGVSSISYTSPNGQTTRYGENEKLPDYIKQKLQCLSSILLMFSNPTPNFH
The assay is described as follows: Induction of Plk4 in human U2OS cells assessed as bipolar cell division of cell populations with extra centrosomes by centrin staining based analysis. The following applies: filed as activator. Put shortly: (§1)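 U2OS cells with doxycycline-inducible Plk4 were induced with doxycycline (2 μg·ml⁻¹) or given DMSO. Metaphase spindles carrying more than 2 centrosomes were counted by centrin staining (~300 spindles), and spindle polarity was followed by centrin/α-tubulin/DNA immunofluorescence.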

The target in assay [17] is T2, Serine/threonine-protein kinase PLK4 (Homo sapiens). The experiment in a line: Induction of Plk4 in human U2OS cells assessed as increase in cell populations with extra centrosomes by centrin staining based analysis relative to control. The following applies: filed as activator. The method in brief:
as §1

Assay [18] has the same target. The experiment in a line: Induction of Plk4 in human U2OS cells assessed as resolution of metaphase multipolar spindles into bipolar spindles in anaphase in cell populations with extra centrosomes by centrin staining based analysis. The settings on record: filed as activator. The method in brief:
as §1

The test system of assay [19] is UTRM10. The assay is described as follows: Effect on thymidine-treated UTRM10 cells (unknown origin) with Mps1-/- incubated for 24 to 72 hrs by immunoblot analysis. The following applies: time lower 24.0 hrs, time upper […]. Format: functional, cell-based.

Chain of Serine/threonine-protein kinase 33 (Q9BYT3 whole entry): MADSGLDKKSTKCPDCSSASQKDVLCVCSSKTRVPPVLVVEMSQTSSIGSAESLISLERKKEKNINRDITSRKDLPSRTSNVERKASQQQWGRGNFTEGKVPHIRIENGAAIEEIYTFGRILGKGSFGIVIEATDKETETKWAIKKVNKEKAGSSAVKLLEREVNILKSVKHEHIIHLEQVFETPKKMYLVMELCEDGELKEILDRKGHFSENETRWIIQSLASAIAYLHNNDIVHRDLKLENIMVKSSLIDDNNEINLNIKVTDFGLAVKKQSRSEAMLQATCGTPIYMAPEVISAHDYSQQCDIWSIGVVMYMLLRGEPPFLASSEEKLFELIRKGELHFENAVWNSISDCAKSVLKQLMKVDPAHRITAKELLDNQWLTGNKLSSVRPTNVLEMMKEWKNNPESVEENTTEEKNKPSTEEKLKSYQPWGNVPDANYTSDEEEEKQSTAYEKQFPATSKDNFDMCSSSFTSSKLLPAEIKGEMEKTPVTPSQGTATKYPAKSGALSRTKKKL
Chain of Serine/threonine-protein kinase PLK1 (P53350 whole entry): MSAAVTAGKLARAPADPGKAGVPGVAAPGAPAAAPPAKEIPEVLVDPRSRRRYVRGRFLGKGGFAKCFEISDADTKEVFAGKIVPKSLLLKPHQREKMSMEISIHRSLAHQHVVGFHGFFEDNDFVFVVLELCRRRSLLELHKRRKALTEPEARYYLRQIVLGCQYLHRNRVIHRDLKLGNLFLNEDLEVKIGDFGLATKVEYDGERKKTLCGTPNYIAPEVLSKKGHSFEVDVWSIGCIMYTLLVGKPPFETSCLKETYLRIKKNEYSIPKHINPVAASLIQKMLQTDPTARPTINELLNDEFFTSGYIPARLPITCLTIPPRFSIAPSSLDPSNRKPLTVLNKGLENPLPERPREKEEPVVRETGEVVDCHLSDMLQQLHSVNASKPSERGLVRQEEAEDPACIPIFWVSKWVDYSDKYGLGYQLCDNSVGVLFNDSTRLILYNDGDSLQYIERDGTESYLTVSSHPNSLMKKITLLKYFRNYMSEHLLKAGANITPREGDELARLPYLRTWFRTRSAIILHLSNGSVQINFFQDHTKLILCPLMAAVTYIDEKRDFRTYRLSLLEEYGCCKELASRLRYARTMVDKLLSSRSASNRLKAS
Chain of Protein-tyrosine kinase 2-beta (Q14289 whole entry, looked up): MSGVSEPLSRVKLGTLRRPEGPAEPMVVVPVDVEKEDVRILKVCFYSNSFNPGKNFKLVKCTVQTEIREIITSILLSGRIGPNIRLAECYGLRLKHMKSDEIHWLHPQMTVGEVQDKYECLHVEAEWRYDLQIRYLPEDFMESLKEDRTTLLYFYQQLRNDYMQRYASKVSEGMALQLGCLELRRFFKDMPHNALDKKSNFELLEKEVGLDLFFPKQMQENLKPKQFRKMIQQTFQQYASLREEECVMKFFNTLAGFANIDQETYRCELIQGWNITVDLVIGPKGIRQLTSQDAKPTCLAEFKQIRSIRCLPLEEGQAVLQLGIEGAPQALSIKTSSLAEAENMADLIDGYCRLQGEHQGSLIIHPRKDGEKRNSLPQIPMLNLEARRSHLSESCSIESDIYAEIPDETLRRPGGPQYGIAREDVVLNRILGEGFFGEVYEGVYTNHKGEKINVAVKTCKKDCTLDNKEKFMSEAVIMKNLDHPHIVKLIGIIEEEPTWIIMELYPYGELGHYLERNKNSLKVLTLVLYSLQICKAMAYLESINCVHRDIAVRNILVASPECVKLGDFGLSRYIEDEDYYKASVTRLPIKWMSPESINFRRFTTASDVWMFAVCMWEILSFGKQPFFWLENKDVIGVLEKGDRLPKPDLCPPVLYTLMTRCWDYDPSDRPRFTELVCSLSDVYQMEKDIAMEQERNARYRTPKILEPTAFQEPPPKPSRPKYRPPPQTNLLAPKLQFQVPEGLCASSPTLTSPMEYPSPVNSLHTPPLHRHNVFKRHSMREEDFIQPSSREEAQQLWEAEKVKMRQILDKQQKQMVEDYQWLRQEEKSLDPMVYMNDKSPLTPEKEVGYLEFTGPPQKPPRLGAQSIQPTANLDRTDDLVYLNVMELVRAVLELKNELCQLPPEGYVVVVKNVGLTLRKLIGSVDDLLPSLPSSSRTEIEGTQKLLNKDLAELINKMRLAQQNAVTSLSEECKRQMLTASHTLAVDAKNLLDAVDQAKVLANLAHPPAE
Chain of Serine/threonine-protein kinase PLK3 (Q9H4B4 whole entry): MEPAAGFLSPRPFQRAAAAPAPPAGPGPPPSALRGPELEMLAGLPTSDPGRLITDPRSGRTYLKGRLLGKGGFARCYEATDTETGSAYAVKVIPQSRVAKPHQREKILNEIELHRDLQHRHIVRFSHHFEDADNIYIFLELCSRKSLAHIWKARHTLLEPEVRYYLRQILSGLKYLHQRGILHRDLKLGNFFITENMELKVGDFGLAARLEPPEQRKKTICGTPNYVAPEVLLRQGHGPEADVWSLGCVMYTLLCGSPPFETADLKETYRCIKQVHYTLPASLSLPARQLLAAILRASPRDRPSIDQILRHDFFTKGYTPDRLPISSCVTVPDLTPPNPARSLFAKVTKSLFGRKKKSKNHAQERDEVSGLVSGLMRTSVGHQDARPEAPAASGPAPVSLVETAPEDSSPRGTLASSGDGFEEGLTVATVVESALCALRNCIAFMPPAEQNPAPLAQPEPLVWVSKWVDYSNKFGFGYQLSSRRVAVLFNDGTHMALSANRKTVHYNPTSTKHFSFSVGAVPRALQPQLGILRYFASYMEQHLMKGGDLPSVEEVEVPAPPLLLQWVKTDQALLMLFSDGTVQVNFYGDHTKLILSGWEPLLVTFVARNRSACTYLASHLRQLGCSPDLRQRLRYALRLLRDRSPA
Chain of Receptor-type tyrosine-protein kinase FLT3 (Homo sapiens) (P36888 whole entry): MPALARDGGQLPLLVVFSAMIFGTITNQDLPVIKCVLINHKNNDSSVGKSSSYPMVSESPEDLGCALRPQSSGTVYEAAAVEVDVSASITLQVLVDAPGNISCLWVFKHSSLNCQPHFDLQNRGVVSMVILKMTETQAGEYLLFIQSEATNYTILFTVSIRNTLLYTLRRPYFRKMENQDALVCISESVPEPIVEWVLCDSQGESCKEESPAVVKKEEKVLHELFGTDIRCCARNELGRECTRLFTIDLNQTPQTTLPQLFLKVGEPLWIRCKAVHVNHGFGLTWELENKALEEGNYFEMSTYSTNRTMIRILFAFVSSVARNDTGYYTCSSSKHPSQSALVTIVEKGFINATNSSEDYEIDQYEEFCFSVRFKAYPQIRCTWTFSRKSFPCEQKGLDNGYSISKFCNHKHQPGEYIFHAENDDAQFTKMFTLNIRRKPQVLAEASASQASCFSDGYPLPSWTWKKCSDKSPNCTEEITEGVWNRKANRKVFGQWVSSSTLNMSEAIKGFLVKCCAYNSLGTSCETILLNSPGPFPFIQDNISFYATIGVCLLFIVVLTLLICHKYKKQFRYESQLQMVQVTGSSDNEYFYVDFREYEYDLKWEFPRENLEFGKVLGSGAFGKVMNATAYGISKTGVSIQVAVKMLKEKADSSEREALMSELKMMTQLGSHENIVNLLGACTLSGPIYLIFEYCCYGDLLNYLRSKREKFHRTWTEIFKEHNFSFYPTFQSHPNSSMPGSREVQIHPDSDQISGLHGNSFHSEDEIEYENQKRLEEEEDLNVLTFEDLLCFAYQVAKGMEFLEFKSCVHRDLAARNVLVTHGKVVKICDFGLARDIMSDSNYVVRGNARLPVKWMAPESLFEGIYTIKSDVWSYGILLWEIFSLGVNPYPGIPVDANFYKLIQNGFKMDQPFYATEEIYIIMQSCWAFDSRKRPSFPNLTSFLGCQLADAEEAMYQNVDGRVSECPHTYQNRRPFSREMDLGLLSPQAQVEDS

In the case of `CCOc1cc(N2CCC(O)CC2)ccc1Nc1ncc2c(n1)N(C1CCCC1)CCC(=O)N2C`, the result with UTRM10 [1] and with U2OS [2] was Active. Moreover, the Activity in assay [3] was 0%; in [8], 24%; in assay [9] it was 2%; with U2OS [12], 14%; in the assay with U2OS [13] it was 4%. For the same compound, the pKd in [4] was 5.51; in [5], 5.30; in [6], 5.80; in assay [7], 6.85; in assay [10] it was 7.21. Besides, in the assay on U2OS [11], the result was inactive.

For `Cc1cc(Nc2cc(N3CCN(C)CC3)nc(Sc3ccc(NC(=O)C4CC4)cc3)n2)n[nH]1`, the outcome with UTRM10 [14] was Active.

For the compound `C[C@H]1c2cccc(O)c2C(=O)C2=C(O)[C@]3(O)C(=O)C(C(N)=O)=C(O)[C@@H](N(C)C)[C@@H]3[C@@H](O)[C@@H]21` [DOXYCYCLINE ANHYDROUS], in the assay with U2OS [15], the “fold change (FC)” value was found to be 2. For the same compound, the outcome in [16] and in assay [18] was Active. In addition, the Activity in [17] was 80%. Further, in the assay with UTRM10 [19], the result was inactive.
